Source: PubChem (several laboratories)
This is a sample that favours compounds with a hit; in the whole collection about 2.9% have one here.
VIM-2 inhibitor: inhibitors of Pseudomonas aeruginosa VIM-2 metallo-beta-lactamase; purified VIM-2, nitrocefin hydrolysis, epi-absorbance fluorescence; inhibition, % at 5.6 µM; 290,000 compounds, 0.89% hits;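 active means inhibition above the mean of all tested compounds plus 3 SD, cutoff set per screening run, cut at about 7.5% in these data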;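 further: red hydrolysis product quenches plate fluorescence so inhibitors raise well fluorescence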
NALP3 yeast inh: NALP3 inhibition in yeast; Yeast reconstituted NLRP3/ASC/caspase-1, beta-gal luminescence, 24 h; inhibition, % at 10 µM; 330,000 compounds, 0.39% hits;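 active means inhibition of 50% or more; inactive means inhibition below 50%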
IMP-1 inh: blocks Pseudomonas aeruginosa IMP-1 metallo-beta-lactamase; purified IMP-1, nitrocefin hydrolysis, epi-absorbance fluorescence; inhibition, % at 5.6 µM; 290,000 compounds, 0.45% hits; AID 1556;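 active means inhibition above the mean plus 3 SD of all compounds in the same screening run, cut at about 4.5% in these data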
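System: purified IMP-1; amount: IMP-1 0.2 nM before substrate addition; compound: single dose, 5.6 µM; times: 25 °C, 15 min preincubation, 25 min reaction; signal: Epi-absorbance via hydrolysed-nitrocefin quenching of white-plate fluorescence, 480/530 nm, EDTA stop; benchmarks: DMSO with and without IMP-1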
NALP1 yeast inh: inhibitors of NALP1 inflammasome in yeast. inhibition, % at 10 µM. 280,000 compounds, 0.61% hits. S. cerevisiae NALP1/ASC/caspase-1 growth, X-gal OD620, 72 h. AID 2071; in the data active means inhibition mostly above about 24%, no sharp cut-off; inactive means mostly below about 32%
Mot1-301 SUMO: inhibitors of SUMOylation pathway: yeast Mot1-301 growth rescue; AID 2716; S. cerevisiae Mot1-301 growth rescue, ATP luminescence, 38.5C; percent above DMSO median, 100 means doubled; 320,000 compounds, 1% hits; growth rescue, % at 18.8 µM;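 active means every valid replicate shows activation above 250% relative to neutral control wells; inactive means the rest, any valid replicate at or below 250%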
PolyA inhibitor: inhibitors of polyadenylation in S. cerevisiae; activity score, % at 12 µM; S. cerevisiae SKY197-pL101 polyadenylation reporter, beta-gal luminescence; efflux-impaired pdr1/pdr3 knockout yeast; score 100 = 6 SD above DMSO; 300,000 compounds, 0.02% hits;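 active means lowest replicate activity score at least 50, where 100 means six control SD above control mean; inconclusive means lowest score under 50 but half or more replicates reach 50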;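 further: yeast exposed to compound for 9 h at 30 °C; higher score means more reporter readthrough which indicates perturbed polyadenylation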
Large screens that a line does not name were inactive.

CC(CC(F)(F)F)N1CCC(n2nccc2NC(=O)CCCc2ccccc2)CC1 (stereo not drawn)	none
CC(=O)c1c(N2CCCC2)nc(=S)n(-c2ccccc2)c1C	NALP1 yeast inh 38
COC(=O)COc1cccc(NC(=O)C(c2ccccc2)c2ccccc2)c1	none
Cc1[nH]c(-c2ccc(F)cc2)cc1C(=O)N1CCN(c2cccc(Cl)c2)CC1	none
CNc1ccc(Br)cc(C(=O)/C=C/c2ccc3c(c2)OCO3)c1=O	IMP-1 inh 9.2
S=c1[nH]nc(-c2ccc(Cl)cc2)n1Cc1ccccc1	none
COC(=O)c1ccc(N2C(=O)C3CC=CC(C)C3C2=O)cc1 (stereo not drawn)	none
Cc1ccc(NC(=O)CN(c2cc(C)cc(C)c2)S(=O)(=O)c2c(C)noc2C)nc1	none
O=C(COc1ccc2ccccc2c1)N[C@@H](C(=O)O)c1ccc(O)cc1	none
CCOc1cc(-c2nc(-c3ccc(C)nc3OC)no2)cc(OCC)c1OCC	NALP1 yeast inh 27 (no result: NALP3 yeast inh, Mot1-301 SUMO)
O=C(CCn1nc(-c2ccc(Cl)cc2)c2ccccc2c1=O)NN1CCOCC1	none
COc1ccc(C(O)(C(C)C)C(CN2CCOCC2)c2ccc(Cl)cc2)cc1 (stereo not drawn)	none
O=C1/C(=C/c2cccnc2)CCC/C1=C\c1cccnc1	NALP1 yeast inh 78 (no result: NALP3 yeast inh, PolyA inhibitor)
CCn1c(CC(=O)Nc2ccc(OC)cc2)nnc1SCC(=O)N1CCOCC1	none
COc1ccc(NS(=O)(=O)c2ccc3c(c2)[C@H]2C=CC[C@H]2[C@@H](c2ccc(C(=O)O)cc2)N3)cc1	IMP-1 inh 22
COc1ccc2c(c1)Cc1sc(NC(C)=O)nc1-2	IMP-1 inh 11
CSc1ccc(-c2nc(CN(C)C3CCOC3)c(C)o2)cc1 (stereo not drawn)	none
O=C1C=C(NNC(=O)c2ccncc2)CC(c2ccccc2)C1 (stereo not drawn)	IMP-1 inh 5.9
COCC1CCN(C(=O)c2cc(COc3ccc4c(c3)CCCC4)on2)C1 (stereo not drawn)	NALP1 yeast inh 27
CCOC(=O)c1cc(-c2ccc(N3CCOCC3)cc2)nn1-c1ccccc1C(=O)O	IMP-1 inh 22
CC(=O)N1CCCc2cc(S(=O)(=O)N3CCCC(C)C3)ccc21 (stereo not drawn)	none
CSc1nsc(N/N=C/c2ccccc2)c1C#N	none (no result: Mot1-301 SUMO)
O=C(CSc1nnc(NC(=O)c2c(F)cccc2F)s1)NCc1ccc(F)cc1	Mot1-301 SUMO 670.2, PolyA inhibitor inconclusive (no result: VIM-2 inhibitor, IMP-1 inh, NALP1 yeast inh)
CNc1ccc(Br)cc(C(=O)/C=C/c2ccc(OC)cc2)c1=O	none
Cc1ccnc(NC(=O)Cc2ccc(-c3ccccc3)cc2)c1	IMP-1 inh 11.7
c1coc(CN(Cc2ccco2)c2ncnc3c2oc2ccccc23)c1	IMP-1 inh 4.7
O=C(c1ccco1)N1CCN(c2ncnc3c2oc2ccccc23)CC1	VIM-2 inhibitor 10.0
Cc1cc(C(=O)NNc2ccc(F)cc2F)no1	Mot1-301 SUMO 538 (no result: NALP1 yeast inh)
O=C(/C=C/c1cccs1)c1ccc([N+](=O)[O-])cc1	NALP1 yeast inh 43
C/C(=N\NC(=O)C1CCCC1)c1ccc(Cl)cc1Cl	none (no result: PolyA inhibitor)
Cc1[nH]c2ccccc2c1C(=O)CSC(=S)N1CCN(C)CC1	VIM-2 inhibitor 12
CCCc1nnc(SCC(=O)N2CCCCC2C)n1CCCOC (stereo not drawn)	none
O=C(Nc1nn[nH]n1)C12CC3CC(CC(C3)C1)C2	VIM-2 inhibitor 9.0
CC(=O)Nc1ccc(S(=O)(=O)N2CCN=C2SCc2ccccc2C)cc1	none
O=C(Nc1ccc(OC(=O)c2ccco2)cc1)c1ccco1	none
CN(C)C(C)(C)C#CCC(c1ccccc1)c1ccccc1	NALP1 yeast inh 64
Cc1ccc2c(Cl)c(C)c(N3CCCCC3)nc2n1	NALP1 yeast inh 46
O=S(=O)(/N=C(/Nc1ccccn1)c1ccccc1)c1ccc(F)cc1	none
COc1ccc(OC)c(/C=C2\SC(=S)N(NS(=O)(=O)c3ccccc3)C2=O)c1	none
Cc1cc(=O)[nH]c(SCC(=O)N2CCCC2)n1	none (no result: VIM-2 inhibitor, IMP-1 inh, NALP1 yeast inh, PolyA inhibitor)
CC(=O)c1cnc2nc(SCc3ccc(C)cc3)nn2c1C	none
CC(Cc1ccccc1)N1C(=O)c2cccc([N+](=O)[O-])c2C1=O (stereo not drawn)	none
CC(C)[C@H](NC(=O)[C@@H]1CSC2c3ccccc3C(=O)N21)C(=O)N1CCCCC1 (stereo partly drawn)	none
Cc1nc(NC2=NCN(CCc3ccccc3)CN2)nc2ccccc12	NALP1 yeast inh 37 (no result: VIM-2 inhibitor, NALP3 yeast inh, IMP-1 inh, Mot1-301 SUMO, PolyA inhibitor)
CCOC(=O)C1CCCN(C2CC(=O)N(c3ccccc3)C2=O)C1 (stereo not drawn)	none
O=C(Nc1nnc(-c2cccs2)o1)c1cccc(Oc2ccccc2)c1	NALP1 yeast inh 38.2 (no result: PolyA inhibitor)
Cn1c(NCc2cccnc2)nc2c1c(=O)n(Cc1ccccc1F)c(=O)n2C	VIM-2 inhibitor 8.3 (no result: NALP1 yeast inh)
Cc1ccccc1N1C(=O)c2cc(S(N)(=O)=O)c(Cl)cc2NC1C (stereo not drawn)	none (no result: VIM-2 inhibitor, IMP-1 inh, NALP1 yeast inh, PolyA inhibitor)
O=C(c1cn(-c2ccccc2)nc1-c1ccc(Cl)cc1)N1CCOCC1	Mot1-301 SUMO 331
O=C(O)c1cc(-c2ccc(/C=C3\NC(=O)N(c4ccccc4)C3=O)o2)ccc1Cl	NALP1 yeast inh 30.1
CCN(CC)CCCN(Cc1cc2cc(OC)c(OC)cc2[nH]c1=O)C(=O)Nc1ccccc1	VIM-2 inhibitor 7.9
c1ccc(COc2cccc(CNCc3ccccn3)c2)cc1	VIM-2 inhibitor 8.2
O=C(CC12CC3CC(CC(C3)C1)C2)N1CCCC1	NALP1 yeast inh 37.2
CCCCn1c(N)c(N(CCOC)C(=O)C2CC(=O)N(Cc3ccco3)C2)c(=O)[nH]c1=O (stereo not drawn)	none (no result: VIM-2 inhibitor, IMP-1 inh, NALP1 yeast inh, PolyA inhibitor)
O=C(CCCN1C(=O)c2ccccc2C1=O)OC1CSCC1NC(=O)c1ccccc1 (stereo not drawn)	Mot1-301 SUMO 298.6
CCC(=O)N1CCc2cc(S(=O)(=O)NC(Cc3ccccc3)C(=O)NC3CCCCC3)ccc21 (stereo not drawn)	none (no result: NALP3 yeast inh, Mot1-301 SUMO)
COc1ccc(C2SCC(=O)N2c2c(C)n(C)n(-c3ccccc3)c2=O)cc1OC (stereo not drawn)	PolyA inhibitor 67
CN(C1CCCCC1)S(=O)(=O)c1cccc2nsnc12	none
Cc1cccc(NS(=O)(=O)c2c(C)[nH]c(C)c2C(=O)N2CCCC2)c1	none
O=S(=O)(Nc1ccc2c(c1)oc1ccccc12)N1CCCC1	none
Cc1ccnc2c1ccc1cccnc12	none (no result: VIM-2 inhibitor, IMP-1 inh, NALP1 yeast inh, Mot1-301 SUMO, PolyA inhibitor)
O=c1c2ccccc2oc2ccc(NCCCN3CCOCC3)cc12	VIM-2 inhibitor 9.8
